Test results from publication PMC3910017 (CPT: Pharmacometrics & Systems Pharmacology, 2014).
Several values for one entry are separate records, joined by “and”; a condition that tells them apart may be missing. Identical values can stand only once. Like-named read-outs stand apart in the source and are kept apart here.

What was measured:
[1] = Healthy subject studies of evacetrapib; assay type: in vivo, human; settings: 30-mg single dose, healthy subjects; data not shown
LDL-C [2] = assay: LDL-C percent change from baseline, exposure-response; assay type: in vivo, human
In short: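 Arms were placebo or 30, 100 or 500 mg daily monotherapy, or 100 mg with simvastatin 40 mg, atorvastatin 20 mg or rosuvastatin 10 mg, for 12 weeks. LDL-C was measured by standard enzymatic assay at weeks 2, 4, 8 and 12. Percent change from baseline was modelled with placebo, statin and test-compound Emax terms on post hoc AUC, an interaction term, and time constant K. Covariates included baseline ApoA1.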

HDL-C [3] = settings: dyslipidemic patients, alone or with statins; cited from earlier work
Metabolism = settings: separate studies
[4] = cited from earlier work
LDL-C [5] = settings: dyslipidemic patients, alone or with statins; cited from earlier work
HDL-C [6] = assay: HDL-C percent change from baseline, exposure-response; assay type: in vivo, human; settings: for HDL-C increase as percent of the maximal effect: from EAUC50 and estimated AUC
In short: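 Dyslipidemic patients took placebo or 30, 100 or 500 mg daily for 12 weeks, or 100 mg plus simvastatin 40 mg, atorvastatin 20 mg or rosuvastatin 10 mg. HDL-C was measured by enzymatic assay at weeks 2, 4, 8 and 12. Percent change from baseline was fitted with placebo and statin terms plus a sigmoid Emax on each patient's post hoc steady-state AUC (EAUC50, Hill coefficient), with rate constant K.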

[7] = ref J.G. Suico et al., unpublished data, cited from earlier work
Protein binding = assay type: in vitro ADME; settings: separate studies
[8] = assay type: in vivo, human
[9] = patients in the ILLUMINATE study; cited from earlier work
[10] = cited from earlier work; remark: listed apart in the source
HDL-C [11] = settings: similar exposure-response analysis; cited from earlier work
LDL-C [12] = settings: cited from earlier work
[13] = week 16–18, 4–6 weeks after last dose, monotherapy groups
[14] = phase III formulation of anacetrapib

Cc1cc(C)c2c(c1)[C@@H](N(Cc1cc(C(F)(F)F)cc(C(F)(F)F)c1)c1nnn(C)n1)CCCN2C[C@H]1CC[C@H](C(=O)O)CC1 [evacetrapib]
AUC0–∞ increased after a high-fat meal relative to low-fat meal [1]: 41%
AUC0–∞ reduced in the fasted state relative to low-fat meal [1]: 38%
LDL-C response of evacetrapib and the statins, kind of interaction (LDL-C [2]; coadministered with atorvastatin, simvastatin or rosuvastatin): pharmacologically independent
AUC that produced half of maximum effect (EAUC50), LDL-C, population estimate (%SEE, 95% CI) (LDL-C [2]; final LDL-C model): 4,230 (3.23%, 2,450 to 7,010) h·ng/ml
Theoretical maximal mean LDL-C decrease (reduction) relative to baseline (LDL-C [2]; final LDL-C model, printed as a reduction): 44.1%
LDL-C at follow-up visit after discontinuation (LDL-C [2]; [13]): returned to levels similar to those of the placebo group
Observed HDL-C increase (HDL-C [3]): up to 129%
Metabolism (Metabolism): metabolized primarily by oxidative pathways
Safety and tolerability ([4]; administered alone or in combination with statins): safe and well tolerated
Changes in mineralocorticoid levels or increases in systolic or diastolic blood pressure ([4]; dyslipidemic patients): did not cause any significant changes
Observed LDL-C decrease (LDL-C [5]): up to 36%
HDL-C increase as percent of the maximal effect (HDL-C [6]; 30 mg dose): ~ 30 % of the maximal effect
HDL-C increase as percent of the maximal effect (HDL-C [6]; 100 mg dose): ~50 % of the maximal effect
HDL-C increase as percent of the maximal effect (HDL-C [6]; 500 mg dose): ~80 % of the maximal effect
Time course constant (K) of HDL-C response, population estimate (%SEE, 95% CI) (HDL-C [6]; final HDL-C model): 0.00684 (7.43%, 0.00604–0.00791) hour^−1
AUC that produced half of maximum effect (EAUC50), HDL-C, population estimate (%SEE, 95% CI) (HDL-C [6]; final HDL-C model, at median baseline HDL 52.2 mg/dl): 5,380 (1.54%, 3,930–7,270) h·ng/ml
Maximum effect (Emax) on HDL-C, population estimate (%SEE, 95% CI) (HDL-C [6]; theoretical maximum at steady state, final HDL-C model): 177 (6.55%, 153–207) % change from baseline
HDL-C at follow-up visit after discontinuation (HDL-C [6]; [13]): returned to levels similar to those of the placebo group
Half-life ([7]; healthy subject studies): ~40 h
Increase of exposure with dose ([7]; healthy subjects, 10–600 mg dose range): less than dose-proportional
Protein bound (Protein binding): > 99%
Increase of exposure with dose ([8]; 30–500 mg, dyslipidemic patients): less than dose-proportional
Model-predicted population CL/F lower at CGCL 50 ml/minute than at 100 ml/minute ([8]; CGCL 50 vs 100 ml/minute): 10%
Effect of dose on CL/F (covariate coefficient) ([8]; CL/F = 15.3 * (1+0.00105 * DOSE) * (1+0.00198 * (CGCL − 91.28)), DOSE in mg): 0.00105 (21.6%, 0.000726–0.00144)
CL/F, estimated population value ([8]; dose 30 mg): 13.1 L/h
CL/F, estimated population value ([8]; dose 100 mg): 17.0 L/h
CL/F, estimated population value ([8]; dose 500 mg): 25.4 L/h
Oral clearance (CL/F), population estimate (%SEE, 95% CI) ([8]; final population PK model): 15.3 (4.57%, 14.3–16.5) l/hour
Peripheral volume of distribution (V3/F), population estimate (%SEE, 95% CI) ([8]; final population PK model): 827 (18%, 600.7–1,071) l
Rate of absorption (Ka) ([8]; final population PK model, value fixed, not estimated): 0.3 hour^-1 and 0.3 (fixed) hour^-1
Vd/F ([8]; human, plasma, oral): 228 L

CCOC(=O)N1c2ccc(C(F)(F)F)cc2[C@@H](N(Cc2cc(C(F)(F)F)cc(C(F)(F)F)c2)C(=O)OC)C[C@H]1CC [torcetrapib]
Adverse cardiovascular events [9]: increased adverse cardiovascular events

COc1cc(F)c(C(C)C)cc1-c1ccc(C(F)(F)F)cc1CN1C(=O)O[C@H](c2cc(C(F)(F)F)cc(C(F)(F)F)c2)[C@@H]1C [anacetrapib]
Increase of exposure with dose [10]: Less than dose-proportional
AUC with high-fat meal vs fasted state [10, 14]: 7.5 fold
AUC with low-fat meal vs fasted state [10, 14]: 2.2 fold
Maximal effect on HDL-C (HDL-C [11]): 176%
LDL-C reduction in combination with atorvastatin, kind of interaction (LDL-C [12]): pharmacologically independent
Theoretical maximal LDL-C reduction (LDL-C [12]; similar LDL-C model): 80%
